Laboratory results from ChEMBL document CHEMBL1155133, “Synthesis, cytotoxicity, and antioxidative activity of minor prenylated chalcones from Humulus lupulus” (J Nat Prod, 2008).

What was measured:
[1] = Antioxidant activity assessed as trolox equivalents at 0.1 to 1 uM by ORAC-fluorescein assay; assay type: functional
Procedure, shortened: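 Fluorescein probe at 300 nM final in 75 mM phosphate buffer, pH 7.4. Samples at five concentrations (0.1-1.0 µM) preincubated with probe at 37 °C for 15 min. AAPH (12 mM final) then added. Fluorescence (ex 485/em 536 nm) read every minute for 80 min at 37 °C. Quadruplicates, ≥4 independent assays. AUC converted to Trolox equivalents (mean ± SD) using a 1-8 µM Trolox curve run in each assay.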

HeLa = test: Cytotoxicity against human HeLa cells by MTT assay after 72 hrs; assay type: functional, cell-based
Procedure, shortened: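 HeLa (ATCC […]) cells grown in MEM with 10% FCS and 2 mM L-glutamine at 37 °C, 5% CO2. MTT colorimetric read-out at 560 nm. Eight concentrations tested in duplicate, with experiments repeated three times. IC50 reported as mean ± SD.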

[2] = Antioxidant activity assessed as trolox equivalents at 0.4 to 1.3 uM by ORAC-fluorescein assay; assay type: functional
[3] = Antioxidant activity assessed as trolox equivalents at 0.2 to 1 uM by ORAC-fluorescein assay; assay type: functional
[4] = Antioxidant activity assessed as trolox equivalents at 0.2 to 0.6 uM by ORAC-fluorescein assay; assay type: functional

## COc1cc(O)c(CC=C(C)C)c(O)c1C(=O)/C=C/c1ccc(O)cc1
[1]
  Activity: 2.3

## CC(C)=CCC/C(C)=C/Cc1c(O)cc(O)c(C(=O)/C=C/c2ccc(O)cc2)c1O
[1]
  Activity: 2.3
HeLa
  IC50: 18.2 µM

## COc1cc2c(c(O)c1C(=O)/C=C/c1ccc(O)cc1)C=CC(C)(C)O2 [XANTHOHUMOL C]
[1]
  Activity: 1.8
HeLa
  IC50: 12.5 µM

## COc1cc(O)c(C/C=C(\C)CCC=C(C)C)c(O)c1C(=O)/C=C/c1ccc(O)cc1
[1]
  Activity: 3.4
HeLa
  IC50: 8.2 µM

## COc1c(CC=C(C)C)c(O)c(CC=C(C)C)c(O)c1C(=O)/C=C/c1ccc(O)cc1
[1]
  Activity: 1.9
HeLa
  IC50: 9.7 µM

## COc1cc(O)c(CCC(C)(C)O)c(O)c1C(=O)/C=C/c1ccc(O)cc1 [XANTHOHUMOL H]
[1]
  Activity: 4.8
HeLa
  IC50: 9.2 µM

## COc1cc(/C=C/C(=O)O)ccc1O
[2]
  Activity: 4.4

## COc1cc(OC)c(C(=O)/C=C/c2ccc(O)cc2)c(O)c1C
[1]
  Activity: 2.1
HeLa
  IC50: 12.2 µM

## COc1c(CC=C(C)C)c(O)cc(O)c1C(=O)/C=C/c1ccc(O)cc1
[1]
  Activity: 5.2
HeLa
  IC50: 10.4 µM

## O=C(O)/C=C/c1ccc(O)c(O)c1
[3]
  Activity: 6.6

## COc1cc(O)c(C(=O)/C=C/c2ccc(O)cc2)c(OC)c1 [FLAVOKAWAIN C]
[1]
  Activity: 4
HeLa
  IC50: 19.2 µM

## COc1cc2c(c(O)c1C(=O)/C=C/c1ccc(O)cc1)CCC(C)(C)O2
[1]
  Activity: 1.7
HeLa
  IC50: 15.4 µM

## O=c1c(O)c(-c2ccc(O)c(O)c2)oc2cc(O)cc(O)c12
[4]
  Activity: 10.5
